Assay results from ChEMBL document CHEMBL5625176, “Immunosuppressive effects of new thiophene-based KV1.3 inhibitors” (Eur J Med Chem, 2023).
pIC50: −log10 of the molar value. In brackets after ≈: the same amount, converted by molar mass. Activity calls are given as the source filed them. The calls are words filed in the database; no cut-off is given here.

How the values were obtained:
[1] = target: T1, Potassium voltage-gated channel subfamily A member 3 (Homo sapiens, UniProt P22001); test: Inhibition of human Kv1.3 expressed in Xenopus laevis Oocyte cells at 10 uM by manual patch clamp method relative to control; format: cell-based
How it was run: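 Human Kv1.3 cRNA injected into defolliculated Xenopus oocytes. Two-electrode voltage clamp 1–4 days later at 18–22 °C in ND96 (pH 7.5). Currents evoked by 1 s depolarizations, with inhibition read at the 0 mV step. Compounds from DMSO stock at ≤0.5% DMSO, either single 10 μM or rising concentrations fitted with the Hill equation for IC50.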

[2] = target: T1, Potassium voltage-gated channel subfamily A member 3; test: Inhibition of Kv1.3 (unknown origin) expressed in human PBMC derived PHA-activated T-lymphocyte cells assessed as reduction in total outward potassium current at 5 uM by patch clamp electrophysiology method; format: cell-based
How it was run: (§1)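 Whole-cell recording on PBMC stimulated 5 days with PHA-L (240 ng/mL); about 90% of cells CD3⁺. Large cells chosen; cells with currents ≤500–600 pA discarded. Bath in mM: 130 NaCl, 5 KCl, 2 CaCl₂, 2 MgCl₂, 10 HEPES, 5 glucose, pH 7.4; pipette KF-based with 11 EGTA, pH 7.2. Leak-subtracted two-step outward K⁺ current. Single concentration 5 μM, or 0.05 nM–50 μM for curves; peak normalized to control.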

[3] = target: T1, Potassium voltage-gated channel subfamily A member 3; test: Inhibition of human Kv1.3 expressed in mouse LTK- cells by manual patch clamp electrophysiological recording; format: cell-based
How it was run: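 Mouse Ltk⁻ fibroblasts in DMEM/10% horse serum transiently transfected with hKv1.3 plasmid plus eGFP marker, and recorded 24 h later. Whole-cell patch clamp at 20–23 °C. Compounds diluted from DMSO stocks with final DMSO ≤0.1%, with 0.1% DMSO as vehicle control. Normalized current plotted against concentration and fitted with the Hill equation for IC50; mean ± SEM, n = cells.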

hERG (KCNH2) = hERG (KCNH2) (Homo sapiens, UniProt Q12809); test: Inhibition of hERG overexpressed in HEK293 cells at 5 uM relative to control; format: toxicity, cell-based; conditions: HEK293 cells overexpressing hERG
T-cell line [4] = test: Cytotoxicity against human PBMC derived PHA-activated T-lymphocytes assessed as effect on cell viability by trypan blue staining based analysis; format: toxicity; conditions: 30 µM
How it was run: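 PBMC purified by Ficoll gradient with red-cell lysis, seeded at 1.5 × 10⁶ cells/mL in RPMI with 10% heat-inactivated serum and 2 mM L-glutamine. Activated with PHA-L 240 ng/mL alongside compounds at 30 μM. Viability of treated versus untreated cells judged by trypan blue staining.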

[5] = target: T1, Potassium voltage-gated channel subfamily A member 3; test: Inhibition of Kv1.3 in human PBMC derived PHA-activated T-lymphocytes assessed as reduction in intracellular calcium level at 5 uM incubated for 2 hrs by Fluo-4 Ca2+ based flow cytometric analysis; format: cell-based; conditions: T-lymphocyte
How it was run: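 PBMC activated 5 days with PHA, then given compounds at 5 μM for 2 h. Scraped and loaded with Fluo-4 (2 μM) plus anti-CD3-APC at 37 °C for 1 h, washed, and held 30 min at 37 °C with compound (5 μM) before flow cytometry. Fluo-4 MFI of the CD3⁺ gate, 3 replicates, normalized to untreated control; n = 4.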

T-cell [6] = test: Inhibition of human PBMC derived PHA-activated T-lymphocytes activation assessed as inhibition of colony formation by measuring reduction in colony forming units at 30 uM incubated for 5 days by bright-field microscopic analysis; format: functional, cell-based; conditions: time 5.0 day
How it was run: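 PBMC at 1.5 × 10⁶ cells/mL treated with compounds (30 μM) together with PHA-L (240 ng/mL) for 5 days in RPMI with 10% heat-inactivated bovine calf serum and 2 mM L-glutamine. After medium removal, wells imaged by bright-field microscopy at 2× and colonies (CFU) counted. Mean ± SD of 3 experiments.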

T-cell [7] = test: Induction of cell cycle arrest at G0/G1 phase in human PBMC derived PHA-activated T-lymphocytes assessed as reduction G2/M phase cells at 30 uM measured after 5 days by flow cytometric analysis; format: functional, cell-based; conditions: time 5.0 day
How it was run: (§2)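 PHA-activated PBMC exposed to compounds (30 μM) for 5 days in RPMI/10% heat-inactivated calf serum/2 mM L-glutamine, scraped off and incubated 1 h at 4 °C in the dark. Cell cycle read by flow cytometry and scored as G0/G1 versus cycling (S+G2/M) percentage. Mean ± SD of 3 experiments; unpaired t-test against untreated cells.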

T-cell line [8] = test: Cytotoxicity against human PBMC derived PHA-activated T-lymphocytes assessed as effect on total cell number at 30 uM incubated for 5 days by bright-field microscopic analysis; format: toxicity, cell-based; conditions: 120 h, time 5 day
How it was run: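 Ficoll-purified PBMC at 1.5 × 10⁶ cells/mL in RPMI/10% heat-inactivated serum/2 mM L-glutamine, stimulated with PHA-L 240 ng/mL and exposed to compounds (30 μM) for 5 days. Cells then counted to give total cell number.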

[9] = target: T1, Potassium voltage-gated channel subfamily A member 3; test: Inhibition of Kv1.3 (unknown origin) expressed in PBMC derived PHA-activated T-lymphocyte cells incubated for 5 days by manual patch clamp method; format: cell-based; how it was run: as §1
T-cell [10] = test: Induction of cell cycle arrest at G0/G1 phase in human PBMC derived PHA-activated T-lymphocytes assessed as reduction S phase cells at 30 uM measured after 5 days by flow cytometric analysis; format: functional, cell-based; conditions: time 5.0 day; how it was run: as §2
[11] = Thermodynamic solubility of the compound at pH 7.4 incubated for 24 hrs under shaking condition by HPLC analysis; format: physicochemical; conditions: buffer, read-out: Therm_solubility
How it was run: (§3)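 Supernatant diluted 1:2 or 1:10 in 0.1% TFA/MeCN 1:1 and quantified by reversed-phase UPLC at 290 nm against a 7-point calibration (1–100 μM). Mean of two independent experiments, in μM.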

[12] = Aqueous solubility of compound; format: physicochemical; conditions: buffer; how it was run: as §3
[13] = Aqueous solubility of compound in DMEM; format: physicochemical
[14] = target: T1, Potassium voltage-gated channel subfamily A member 3; test: Inhibition of Kv1.3 (unknown origin) expressed in Xenopus laevis Oocyte cell membrane by Electrophysiology recording; format: cell membranes
T-cell [15] = test: Inhibition of anti-CD3 stimulated human T cell proliferation incubated for 15 to 30 mins in presence of IL-2 by 3H-thymidine uptake assay; format: functional, cell-based
[16] = target: T1, Potassium voltage-gated channel subfamily A member 3; test: Inhibition of Kv1.3 (unknown origin) expressed in CHO cells incubated for 10 mins by 86Rb+ efflux assay; format: cell-based
[17] = target: T1, Potassium voltage-gated channel subfamily A member 3; test: Inhibition of Kv1.3 in human T-lymphocyte by electrophysiology recordings; format: cell-based; how it was run: as §1
[18] = target: T1, Potassium voltage-gated channel subfamily A member 3; test: Inhibition of human Kv1.3 expressed in PHA-activated T-lymphocyte cells assessed as outward current at 1 uM incubated for 1 min by patch clamp electrophysiology method (reference value: 769.2 +/- 199.2 pA); format: cell-based
How it was run: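 Human PBMCs isolated by Ficoll gradient with red-cell lysis, seeded at 1.5 × 10⁶ cells/mL in RPMI with 10% heat-inactivated serum and 2 mM L-glutamine, then stimulated 5 days with PHA-L 240 ng/mL. Whole-cell patch clamp used a bath of (mM) 130 NaCl, 5 KCl, 10 HEPES, pH 7.4 and a pipette of 140 KF, 11 EGTA, pH 7.2. Large cells were selected, and cells with currents ≤500–600 pA were discarded. Outward current was leak-subtracted and compared to control by paired t-test.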

Sequence of hERG (KCNH2) (Q12809 whole entry): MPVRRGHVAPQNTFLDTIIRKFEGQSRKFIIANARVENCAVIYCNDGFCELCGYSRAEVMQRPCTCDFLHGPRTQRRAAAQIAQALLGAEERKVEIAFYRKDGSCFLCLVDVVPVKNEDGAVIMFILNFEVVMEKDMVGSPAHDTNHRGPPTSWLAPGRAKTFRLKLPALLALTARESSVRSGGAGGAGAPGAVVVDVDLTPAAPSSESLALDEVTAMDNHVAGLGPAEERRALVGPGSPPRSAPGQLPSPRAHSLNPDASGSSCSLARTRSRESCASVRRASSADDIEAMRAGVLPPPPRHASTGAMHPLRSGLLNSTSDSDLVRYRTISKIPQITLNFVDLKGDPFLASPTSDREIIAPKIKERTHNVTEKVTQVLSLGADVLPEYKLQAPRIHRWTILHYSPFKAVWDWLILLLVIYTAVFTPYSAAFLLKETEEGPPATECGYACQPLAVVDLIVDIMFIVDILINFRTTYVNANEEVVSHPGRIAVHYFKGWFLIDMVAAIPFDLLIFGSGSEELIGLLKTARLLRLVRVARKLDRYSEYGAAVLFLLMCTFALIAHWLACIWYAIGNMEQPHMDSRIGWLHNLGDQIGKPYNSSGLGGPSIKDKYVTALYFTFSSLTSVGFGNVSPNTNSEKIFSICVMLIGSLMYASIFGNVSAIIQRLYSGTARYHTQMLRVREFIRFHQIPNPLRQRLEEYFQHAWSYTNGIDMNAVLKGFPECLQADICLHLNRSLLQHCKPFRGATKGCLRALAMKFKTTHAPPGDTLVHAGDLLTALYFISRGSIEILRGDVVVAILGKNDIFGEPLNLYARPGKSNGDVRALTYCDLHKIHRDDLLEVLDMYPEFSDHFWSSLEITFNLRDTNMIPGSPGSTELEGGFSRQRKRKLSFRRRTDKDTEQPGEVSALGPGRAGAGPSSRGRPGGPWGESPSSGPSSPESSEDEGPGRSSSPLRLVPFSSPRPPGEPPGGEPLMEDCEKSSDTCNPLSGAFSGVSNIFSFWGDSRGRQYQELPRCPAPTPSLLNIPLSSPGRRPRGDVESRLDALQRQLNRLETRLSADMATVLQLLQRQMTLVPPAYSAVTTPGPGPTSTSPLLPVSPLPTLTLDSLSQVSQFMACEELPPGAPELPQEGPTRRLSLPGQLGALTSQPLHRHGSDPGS
T1 sequence (P22001 whole entry): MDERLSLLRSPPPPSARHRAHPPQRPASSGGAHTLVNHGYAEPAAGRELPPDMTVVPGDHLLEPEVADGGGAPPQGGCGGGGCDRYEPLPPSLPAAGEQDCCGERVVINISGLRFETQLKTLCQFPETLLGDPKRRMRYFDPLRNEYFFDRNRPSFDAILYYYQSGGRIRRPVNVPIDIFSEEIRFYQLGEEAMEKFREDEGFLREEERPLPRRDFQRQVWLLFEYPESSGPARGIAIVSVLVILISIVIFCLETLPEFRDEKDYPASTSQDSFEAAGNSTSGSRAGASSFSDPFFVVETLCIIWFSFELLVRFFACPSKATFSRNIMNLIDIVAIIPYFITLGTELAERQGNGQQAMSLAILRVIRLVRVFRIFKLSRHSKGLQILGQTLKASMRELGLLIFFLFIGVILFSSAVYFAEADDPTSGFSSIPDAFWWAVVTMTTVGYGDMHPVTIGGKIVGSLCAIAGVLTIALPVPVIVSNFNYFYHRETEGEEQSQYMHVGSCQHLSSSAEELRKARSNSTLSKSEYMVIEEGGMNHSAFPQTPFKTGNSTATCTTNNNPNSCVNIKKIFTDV

Compound | inhibition [1] | inhibition [2] | also measured
COc1ccc(F)cc1C(=O)NC[C@]1(c2cccs2)CC[C@H](O)CC1 | 66.4% | Active | –
CNC(=O)O[C@H]1CC[C@](CNC(=O)c2ccccc2OC)(c2cccs2)CC1 | 94.7% | Active | pIC50 [3]: 6.74
CNC(=O)O[C@H]1CC[C@@](CNC(=O)c2ccccc2OC)(c2ccsc2)CC1 | 93% | Active | pIC50 [3]: 6.77; inhibition at 5 µM (hERG (KCNH2)): 19%
CCCNC(=O)O[C@H]1CC[C@](CNC(=O)c2ccccc2OC)(c2ccccc2)CC1 | 40.5% | Active | –
COc1ccc(F)cc1C(=O)NCC1(c2cccs2)CCC(=O)CC1 | 39.1% | Active | –
COc1ccc(C)cc1C(=O)NCC1(c2cccs2)CCC(=O)CC1 | 23.3% | Active | –
COc1ccccc1C(=O)NC[C@]1(c2ccsc2)CC[C@H](O)CC1 | 97.6% | Active | Activity (T-cell line [4]): Non-Toxic; pIC50 [3]: 6.35; inhibition [5]: inactive; inhibition (T-cell [6]): Active; Activity (T-cell [7]): Active; Activity (T-cell line [8]): Non-Toxic; inhibition at 5 µM (hERG (KCNH2)): 15%; pIC50 [9]: 7.25; Activity (T-cell [10]): Active; solubility thermodynamic at 24 h [11]: 72 µM (≈ 24.9 µg/mL)
COc1cc(C)ccc1C(=O)NCC1(c2cccs2)CCC(=O)CC1 | 85.6% | Active | –
COCCCNC(=O)O[C@H]1CC[C@](CNC(=O)c2ccccc2OC)(c2ccsc2)CC1 | 94.5% | Active | pIC50 [3]: 6.17
CNC(=O)O[C@H]1CC[C@](CNC(=O)c2ccccc2OC)(c2ccsc2)CC1 | 79.6% | Active | –
CNC(=O)O[C@H]1CC[C@@](CNC(=O)c2ccccc2OC)(c2cccs2)CC1 | 93.8% | Active | pIC50 [3]: 6.33
C=CCNC(=O)O[C@H]1CC[C@@](CNC(=O)c2ccccc2OC)(c2ccsc2)CC1 | 36.2% | Active | pIC50 [9]: 7.43
O=c1ccc2c(OCCCCOc3ccccc3)c3ccoc3cc2o1 | – | – | solubility [12]: < 1000 µg/mL
O=c1ccc2c(OCCCCOc3ccc(O)cc3)c3ccoc3cc2o1 | – | – | solubility [13]: 0.6 µM (≈ 0.22 µg/mL)
COc1ccccc1C(=O)NCC1(c2cccs2)CCC(=O)CC1 | 95.1% | Active | pIC50 [3]: 5.95; solubility thermodynamic at 24 h [11]: 210 µM (≈ 72.1 µg/mL)
O=C1CCC(CNC(=O)c2ccoc2)(c2cccs2)CC1 | 55.3% | Active | –

Compound | inhibition [1] | inhibition [2] | also measured
O=C(NC[C@]1(c2cccs2)CC[C@H](O)CC1)c1ccoc1 | 65.7% | Active | –
COc1ccccc1C(=O)NC[C@]1(c2ccsc2)CC[C@@H](O)CC1 | 78.5% | Active | –
COc1ccccc1C(=O)NC[C@]1(c2cccs2)CC[C@H](O)CC1 | 90.9% | Active | pIC50 [3]: 6.60
COc1ccccc1C(=O)NCC1(c2ccsc2)CCCC1 | – | – | pIC50 [14]: 4.76
CCCNC(=O)O[C@H]1CC[C@@](CNC(=O)c2ccccc2OC)(c2ccccc2)CC1 | 87.3% | Active | pIC50 (T-cell [15]): 6.47
COc1ccccc1C(=O)NC[C@]1(c2ccsc2)CC[C@H](N)CC1 | 6.46% | Active | –
COc1ccccc1C(=O)NC[C@]1(c2ccsc2)CC[C@@H](N)CC1 | 0.65% | Active | –
CCCNC(=O)O[C@H]1CC[C@](CNC(=O)c2ccccc2OC)(c2ccsc2)CC1 | 25.5% | Active | –
COc1ccccc1C(=O)NCC1(c2ccccc2)CCC(=O)CC1 | 87.5% | Active | pIC50 [16]: 6.59; pIC50 [17]: 6.51; pIC50 (T-cell [15]): 6.00
COc1ccccc1C(=O)NC[C@]1(c2cccs2)CC[C@@H](O)CC1 | 38.5% | Active | –
Clc1ccccc1C(c1ccccc1)(c1ccccc1)n1cccn1 | – | – | Activity [18]: 173 pA
O=C(NC[C@]1(c2cccs2)CC[C@@H](O)CC1)c1ccoc1 | 0% | Active | inhibition at 5 µM (hERG (KCNH2)): 21%
COc1ccccc1C(=O)NCC1(c2ccsc2)CCC(=O)CC1 | 97% | Active | pIC50 [3]: 6.10; solubility thermodynamic at 24 h [11]: 400 µM (≈ 137 µg/mL)
COc1ccc(F)cc1C(=O)NC[C@]1(c2cccs2)CC[C@@H](O)CC1 | 54.9% | Active | –
COCCCNC(=O)O[C@H]1CC[C@](CNC(=O)c2ccccc2OC)(c2cccs2)CC1 | 91.6% | Active | pIC50 [3]: 6.07
